One may read the inhibition as the drop in the measured response relative to a control, in per cent. A word on the IC50: it is the concentration at which inhibition is half-maximal. The bioavailability is the share of a dose that reaches the circulation, judged against a reference dose that is usually intravenous.

Molecules are shown by their SMILES. Where only a bound is given, the exact number is not on record here.

The record followed here is ChEMBL document CHEMBL3414472, “Synthesis, SAR, and series evolution of novel oxadiazole-containing 5-lipoxygenase activating protein inhibitors: discovery of 2-[4-(3-{(r)-1-[4-(2-amino-pyrimidin-5-yl)-phenyl]-1-cyclopropyl-ethyl}-[1,2,4]oxadiazol-5-yl)-pyrazol-1-yl]-N,N-dimethyl-acetamide (BI 665915)” (J Med Chem, 2015).

Data set [1] concerns the target T1, Prostaglandin G/H synthase 2 (Homo sapiens) (UniProt P35354).
T1 sequence (whole entry): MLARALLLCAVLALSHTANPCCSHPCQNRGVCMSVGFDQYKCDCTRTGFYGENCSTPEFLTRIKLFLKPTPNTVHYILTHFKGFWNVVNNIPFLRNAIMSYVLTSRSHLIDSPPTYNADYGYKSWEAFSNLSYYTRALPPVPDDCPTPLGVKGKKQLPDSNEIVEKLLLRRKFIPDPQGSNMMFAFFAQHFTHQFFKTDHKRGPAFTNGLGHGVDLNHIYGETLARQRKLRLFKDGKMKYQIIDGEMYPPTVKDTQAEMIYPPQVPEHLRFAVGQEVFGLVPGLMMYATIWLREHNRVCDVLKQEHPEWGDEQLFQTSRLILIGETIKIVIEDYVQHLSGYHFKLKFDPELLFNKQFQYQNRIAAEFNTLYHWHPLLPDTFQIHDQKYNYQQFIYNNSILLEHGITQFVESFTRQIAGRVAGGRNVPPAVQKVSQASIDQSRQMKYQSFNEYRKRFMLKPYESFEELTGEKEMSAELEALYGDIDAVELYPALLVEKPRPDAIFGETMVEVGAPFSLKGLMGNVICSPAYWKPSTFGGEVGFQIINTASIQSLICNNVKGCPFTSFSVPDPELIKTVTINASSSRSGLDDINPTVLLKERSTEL
Nature of the data set: Inhibition of cycloxygenase-2 (unknown origin) at 10 uM relative to control.

Another data set relates to Canis familiaris. Nature of the data set: Clearance in dog at 1 mg/kg, iv and 10 mg/kg, po relative to hepatic blood flow. The data set is classed as ADME, organism-based, Canis lupus familiaris, Liver. The conditions noted are these: in vivo. An outline of the steps: (§1)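 iv 1 mg/kg in 70 % PEG; po 10 mg/kg as suspension in 0.5 % methyl cellulose/0.015 % Tween. Blood sampled at 11 timepoints (0, 5, 15, 30 min, 1, 2, 4, 6, 8, 12, 24 h) per dose; mean of n = 3. Clearance expressed as percent of hepatic blood flow.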

Data set [2] has as its system Mus musculus. In words: In vivo inhibition of FLAP in C57BL/6 mouse assessed as LTB4 production in calcimycin-stimulated whole blood at 10 mg/kg, po after 2 hrs by ELISA (reference value: 100 +/- 13.3%). Format: functional. Also on record: scale not given: the % may be the effect or the level left. Background: ELISA stands for enzyme-linked immunosorbent assay.
The subject of data set [3] is Mus musculus. In words: In vivo inhibition of FLAP in C57BL/6 mouse assessed as LTB4 production in calcimycin-stimulated whole blood at 100 mg/kg, po after 2 hrs by ELISA (reference value: 100 +/- 13.3%). Format: functional. Also on record: scale not given: the % may be the effect or the level left.
Data set [4] in a line: Volume of distribution at steady state in rat at 1 mg/kg, iv and 10 mg/kg, po. Format: ADME, organism-based. The conditions noted are these: in vivo, read-out: Vdss. In outline: as §1
Data set [5] concerns the target T2, Cytosolic phospholipase A2 (Homo sapiens) (UniProt P47712).
T2 sequence (whole entry): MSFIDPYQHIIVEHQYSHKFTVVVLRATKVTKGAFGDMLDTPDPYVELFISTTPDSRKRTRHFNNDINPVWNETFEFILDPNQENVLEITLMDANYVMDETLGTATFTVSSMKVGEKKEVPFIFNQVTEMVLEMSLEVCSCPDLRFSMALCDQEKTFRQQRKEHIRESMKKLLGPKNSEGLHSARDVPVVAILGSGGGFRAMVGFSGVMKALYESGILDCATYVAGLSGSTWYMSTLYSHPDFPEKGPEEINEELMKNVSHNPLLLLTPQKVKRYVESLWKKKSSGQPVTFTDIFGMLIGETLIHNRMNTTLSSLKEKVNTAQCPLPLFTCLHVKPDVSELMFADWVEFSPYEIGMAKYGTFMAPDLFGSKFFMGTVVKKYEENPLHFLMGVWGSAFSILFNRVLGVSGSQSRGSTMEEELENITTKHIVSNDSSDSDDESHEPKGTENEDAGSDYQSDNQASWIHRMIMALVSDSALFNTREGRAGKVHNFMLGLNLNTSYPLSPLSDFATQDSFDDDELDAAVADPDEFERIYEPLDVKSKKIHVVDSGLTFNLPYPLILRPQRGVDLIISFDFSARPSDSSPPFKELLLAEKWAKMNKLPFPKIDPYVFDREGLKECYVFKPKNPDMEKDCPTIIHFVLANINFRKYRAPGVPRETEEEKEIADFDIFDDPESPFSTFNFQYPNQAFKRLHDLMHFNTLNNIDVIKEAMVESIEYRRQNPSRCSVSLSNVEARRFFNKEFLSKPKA
In words: Inhibition of phospholipase A2 (unknown origin) at 10 uM relative to control.

Data set [6] deals with Mus musculus. Nature of the data set: In vivo inhibition of FLAP in C57BL/6 mouse assessed as LTB4 production in calcimycin-stimulated whole blood at 3 mg/kg, po after 2 hrs by ELISA (reference value: 100 +/- 13.3%). Format: functional. Also on record: scale not given: the % may be the effect or the level left.
For data set [7], the system named is Mus musculus. In words: In vivo inhibition of FLAP in C57BL/6 mouse assessed as LTB4 production in calcimycin-stimulated whole blood at 30 mg/kg, po after 2 hrs by ELISA (reference value: 100 +/- 13.3%). The data set is classed as functional. Also on record: scale not given: the % may be the effect or the level left.
The nature of data set [8]: Permeability across apical to basolateral side in human Caco2 cells measured up to 2 hrs by LC/MS/MS analysis. Format: ADME, cell-based. The conditions noted are these: Caco-2, read-out: permeability. In outline: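 Caco-2 cells seeded at 1-2 x 10^5 cells/cm2 on 0.4 µm PET filter inserts, cultured 10 to 25 days. Compound in HTP-4 buffer applied to apical donor side; donor sampled at start and end, receiver sampled over up to 2 h; quantified by LC/MS/MS. Duplicate 6-timepoint (0 to 2 h).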
In general terms: Caco-2 cells form a polarised layer with tight junctions and transporters.

Data set [9] addresses T3, Arachidonate 5-lipoxygenase-activating protein (Mus musculus, UniProt P30355).
T3 sequence (P30355 whole entry): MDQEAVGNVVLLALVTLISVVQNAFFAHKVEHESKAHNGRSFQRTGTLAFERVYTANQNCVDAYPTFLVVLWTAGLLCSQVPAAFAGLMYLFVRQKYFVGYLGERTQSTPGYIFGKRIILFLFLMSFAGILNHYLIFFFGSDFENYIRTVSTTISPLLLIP
Nature of the data set: Inhibition of FLAP in calcimycin-stimulated mouse whole blood assessed as inhibition of LTB4 synthesis preincubated for 15 mins followed by calcimycin stimulation measured after 30 mins. In outline: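 Mouse whole blood run by the same protocol as the human whole blood LTB4 assay (compound 15 min at 37 °C, 100 µM final calcimycin 30 min, HTRF LTB4 read-out). Geometric mean (n ≥ 3) of duplicate 8-point curves.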

A short description of data set [10]: Plasma concentration in C57BL/6 mouse at 100 mg/kg, po after 2 hrs. Format: ADME, organism-based. Also on record: dose 100 mg/kg, route oral.
The next data set deals with Rattus norvegicus. In words: Clearance in rat at 1 mg/kg, iv and 10 mg/kg, po relative to hepatic blood flow. The data set is classed as ADME, organism-based, Liver. The note with it: in vivo. An outline of the steps: as §1
In another data set the target is hERG (KCNH2) (Homo sapiens, UniProt Q12809). Nature of the data set: Inhibition of human ERG expressed in HEK293 cells assessed as change in tail current at 11 uM by manual patch clamp assay relative to control. The data set is classed as cell-based. The note with it: HEK293 cells that express hERG. In outline:
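Whole-cell manual patch clamp on HEK293 cells stably expressing human ERG, at room temperature (20-22 °C) in a perfusion chamber. Change in hERG tail current amplitude during the hyperpolarizing step measured with escalating compound concentrations.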
Background: The patch-clamp technique gives a direct electrical read-out from membranes.

Data set [11] in a line: Oral bioavailability in dog at 10 mg/kg. The note with it: in vivo. The data set is classed as ADME, organism-based, Canis lupus familiaris. An outline of the steps: as §1

Sequence of hERG (KCNH2) (Q12809 whole entry, the tested form may be a part): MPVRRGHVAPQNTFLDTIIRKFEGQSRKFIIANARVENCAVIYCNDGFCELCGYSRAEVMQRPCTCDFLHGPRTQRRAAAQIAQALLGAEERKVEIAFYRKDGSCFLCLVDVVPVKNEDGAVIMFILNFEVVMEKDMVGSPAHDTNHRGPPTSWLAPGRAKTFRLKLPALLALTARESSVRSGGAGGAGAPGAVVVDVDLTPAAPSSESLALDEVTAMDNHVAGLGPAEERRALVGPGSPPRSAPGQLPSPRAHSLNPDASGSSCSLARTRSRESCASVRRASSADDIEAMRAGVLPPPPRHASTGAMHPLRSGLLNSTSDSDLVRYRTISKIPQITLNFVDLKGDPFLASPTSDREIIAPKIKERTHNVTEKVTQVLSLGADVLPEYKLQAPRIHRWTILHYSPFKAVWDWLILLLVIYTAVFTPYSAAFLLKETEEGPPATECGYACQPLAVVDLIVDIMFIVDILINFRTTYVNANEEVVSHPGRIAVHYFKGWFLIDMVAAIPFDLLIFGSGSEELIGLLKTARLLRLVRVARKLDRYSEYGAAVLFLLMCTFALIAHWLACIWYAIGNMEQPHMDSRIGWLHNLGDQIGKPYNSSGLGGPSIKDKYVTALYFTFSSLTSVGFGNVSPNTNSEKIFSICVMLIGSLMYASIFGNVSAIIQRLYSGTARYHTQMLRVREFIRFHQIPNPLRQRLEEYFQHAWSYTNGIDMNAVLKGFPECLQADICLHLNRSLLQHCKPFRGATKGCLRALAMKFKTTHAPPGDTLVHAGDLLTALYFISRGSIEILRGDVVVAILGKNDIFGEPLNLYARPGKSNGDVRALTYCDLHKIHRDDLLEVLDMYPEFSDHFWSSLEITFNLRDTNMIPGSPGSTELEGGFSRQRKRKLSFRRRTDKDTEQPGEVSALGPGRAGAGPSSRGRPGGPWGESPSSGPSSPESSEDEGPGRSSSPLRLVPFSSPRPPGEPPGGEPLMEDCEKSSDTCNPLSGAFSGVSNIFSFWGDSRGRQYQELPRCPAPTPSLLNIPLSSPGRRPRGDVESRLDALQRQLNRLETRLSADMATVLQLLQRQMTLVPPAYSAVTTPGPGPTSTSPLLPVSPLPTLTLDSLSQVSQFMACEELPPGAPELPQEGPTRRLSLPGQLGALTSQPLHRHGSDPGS

Consider `CN(C)C(=O)Cn1cc(-c2nc([C@@](C)(c3ccc(-c4cnc(N)nc4)cc3)C3CC3)no2)cn1` [BI 665915], for which the inhibition in data set [1] and in data set [5] was under 50% each time. Besides, the CL with Canis familiaris was determined as 2.8%; with Rattus norvegicus, 7%. Besides, the Activity in the data set with Mus musculus [2] came to 35.2%; in the data set with Mus musculus [3], 5.1%; with Mus musculus [6], 91%; in the data set with Mus musculus [7], 22.2%. Further, the Vd in data set [4] stood at 0.9 L/kg. In addition, in [8], the Papp A→B at 2 h was 34 ×10⁻⁶ cm/s. In addition, the IC50 in [9] worked out at 4.8 µM. Further, the concentration at 2 h in data set [10] came out at 152 µM. Besides, on hERG (KCNH2), the inhibition at 11 µM amounted to 11%. Besides, the bioavailability in data set [11] is 58%.
